# pIC50: −log10 of the molar value.
# Columns and labels:
# [1] = Selectivity index, ratio of IC50 for human HepG2 cells to IC50 for Plasmodium falciparum 3D7
# [2] = tested on: HepG2; experiment: Cytotoxicity against human HepG2 cells after 72 hrs by alamar blue assay; assay type: cell-based; conditions: HepG2, 72 h
# Summary of the method: (§1)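 HEK-293 and HepG2 cells grown in RPMI 1640 with 10% FBS and L-glutamine at 37 °C. Seeded at 5 × 10^3 cells/well and left 24 h before drug addition. Compounds tested from 312 to 0.6 µg/mL, artesunate and chloroquine from 120 µM to 60 nM, in triplicate for 72 h. DMSO vehicle and cell-free background wells as controls. 10% Alamar Blue added for 2 h, fluorescence read at ex 530/em 595 nm. IC50 from at least two independent experiments, mean ± SD.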
# [3] = Selectivity index, ratio of IC50 for human HEK293 cells to IC50 for Plasmodium falciparum 3D7
# [4] = tested on: HEK293; experiment: Cytotoxicity against human HEK293 cells after 72 hrs by alamar blue assay; assay type: cell-based; conditions: HEK293, 72 h
# Summary of the method: as §1
# [5] = tested on: Plasmodium falciparum; experiment: Antimalarial activity against chloroquine-sensitive Plasmodium falciparum D6 infected in human O positive red blood cells assessed as inhibition of [3H]-hypoxanthine uptake after 48 hrs; assay type: functional, organism-based
# Summary of the method: (§2)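 Synchronised ring-stage parasites (sorbitol selection) kept in RPMI-1640 with HEPES, glucose, hypoxanthine, gentamycin, 10% human plasma and 4% O+ RBCs under 5% O2/5% CO2/90% N2 at 37 °C. Assay at 2% hematocrit and 1% parasitemia in hypoxanthine-free medium. DMSO stocks of 20-25 mg/mL, ten 2-fold dilutions in triplicate, 48 h. [3H]-hypoxanthine (0.2 µCi) added at 24 h. IC50 taken against compound-free controls.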
# [6] = tested on: Plasmodium berghei; experiment: Antimalarial activity against Plasmodium berghei infected in mouse assessed as reduction of parasite infection at 32 mg/kg, sc qd for 4 days relative to control; assay type: functional; design: scale not given: the % may be the effect or the level left; conditions: route subcutaneous
# [7] = tested on: Plasmodium falciparum; experiment: Antimalarial activity against chloroquine, pyrimethamine, and mefloquine-resistant Plasmodium falciparum Dd2 infected in human O positive red blood cells assessed as inhibition of [3H]-hypoxanthine uptake after 48 hrs; assay type: functional, organism-based
# Summary of the method: as §2
# [8] = tested on: Plasmodium falciparum; experiment: Antimalarial activity against chloroquine and pyrimethamine-resistant Plasmodium falciparum K1 infected in human O positive red blood cells assessed as inhibition of [3H]-hypoxanthine uptake after 48 hrs; assay type: functional, organism-based
# Summary of the method: as §2
# [9] = tested on: Mus musculus; experiment: Toxicity in mouse assessed as physical stress at 32 mg/kg, sc qd for 4 days; assay type: organism-based; design: dose 32 mg/kg, route subcutaneous; conditions: in vivo, 96 h
# Summary of the method: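 Tolerability in healthy mice: subcutaneous dosing for 4 days. Mice watched for physical stress, namely ruffled coat, extreme pallor, weight loss, shaking and reduced mobility.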
# [10] = tested on: Plasmodium falciparum; experiment: Antimalarial activity against multidrug-resistant Plasmodium falciparum TM90-C2B infected in human O positive red blood cells assessed as inhibition of [3H]-hypoxanthine uptake after 48 hrs; assay type: functional, organism-based
# Summary of the method: as §2
# [11] = tested on: Plasmodium falciparum; experiment: Antimalarial activity against multidrug-resistant Plasmodium falciparum TM93-C1088 infected in human O positive red blood cells assessed as inhibition of [3H]-hypoxanthine uptake after 48 hrs; assay type: functional, organism-based
# Summary of the method: as §2
# [12] = tested on: Plasmodium falciparum; experiment: Antimalarial activity against chloroquine-sensitive Plasmodium falciparum 3D7 infected in human O positive red blood cells assessed as inhibition of [3H]-hypoxanthine uptake after 48 hrs; assay type: functional, organism-based
# Summary of the method: as §2
# [13] = tested on: Plasmodium berghei; experiment: Antimalarial activity against Plasmodium berghei infected in mouse assessed as reduction of parasite infection at 32 mg/kg, sc bid for 4 days relative to control; assay type: functional; design: scale not given: the % may be the effect or the level left; conditions: route subcutaneous
# Summary of the method: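 Peters 4-day suppressive test in female mice (n = 6) inoculated intraperitoneally with 20 × 10^6 P. berghei ANKA-infected erythrocytes. Test articles dissolved in Tween 80/ethanol (7:3, v/v), diluted 10-fold in distilled water, and given subcutaneously from D0 (about 2 and 6 h post-inoculation) over 4 days. Chloroquine prepared in water. Giemsa-stained thin smears on D+1 to D+4. Microscopic % infected erythrocytes, suppression at D+4 versus vehicle control.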
# [14] = tested on: Plasmodium berghei; experiment: Antimalarial activity against Plasmodium berghei infected in mouse assessed as reduction of parasite infection at 1 mg/kg, sc qd for 4 days relative to control; assay type: functional; design: scale not given: the % may be the effect or the level left; conditions: route subcutaneous
# [15] = tested on: Plasmodium berghei; experiment: Antimalarial activity against Plasmodium berghei infected in mouse assessed as reduction of parasite infection at 2 mg/kg, sc qd for 4 days relative to control; assay type: functional; design: scale not given: the % may be the effect or the level left; conditions: route subcutaneous
Compound,SI [1],pIC50 [2],SI [3],pIC50 [4],pIC50 [5],Activity [6],pIC50 [7],pIC50 [8],Activity [9],pIC50 [10],pIC50 [11],pIC50 [12],Activity [13],Activity [14],Activity [15]
C[C@H]1[C@H](OC(=O)CCC(=O)O)O[C@@H]2O[C@@]3(C)CC[C@H]4[C@H](C)CC[C@@H]1[C@@]24OO3 [ARTESUNATE],374,4.90,150,5.54,–,–,–,–,–,–,–,–,–,–,–
C[C@H]1O[C@H](OC[C@H]2O[C@@H](Oc3cc(O)c4c(=O)c(O)c(-c5ccc(O)c(O)c5)oc4c3)[C@H](O)[C@@H](O)[C@H]2O)[C@@H](O)[C@@H](O)[C@@H]1O (stereo in doubt),–,–,–,–,< 3.30,–,–,–,–,–,–,–,–,–,–
O=C1C=CC(O)(/C=C/C(=O)OC[C@H]2O[C@@H](Oc3ccc(O)cc3)[C@H](O)[C@@H](O)[C@@H]2O)C=C1 [ROBUSTASIDE D],37,3.66,33,3.71,5.29,21%,5.52,5.52,Non-toxic,5.28,5.39,5.26,95%,–,–
O=C(/C=C/C1(O)C=CC(O)CC1=O)OC[C@H]1O[C@@H](Oc2ccc(O)cc2)[C@H](O)[C@@H](O)[C@@H]1O (stereo not given in full) [ROBUSTASIDE E],> 10,< 3.16,> 10,< 3.16,4.26,–,4.26,4.53,–,4.44,4.60,4.11,–,–,–
CCN(CC)CCCC(C)Nc1ccnc2cc(Cl)ccc12 (stereo not given) [CHLOROQUINE],415,5.08,600,4.92,–,–,–,–,–,–,–,–,–,58%,97%
COc1ccc(O)c(/C=C\C(=O)OC[C@H]2O[C@@H](Oc3ccc(O)cc3)[C@H](OC(=O)/C=C\c3cc(OC)ccc3O)[C@@H](O)[C@@H]2O)c1 [ROBUSTASIDE F],–,–,–,–,4.83,–,–,–,–,–,–,–,–,–,–

# Reference: ChEMBL document CHEMBL1667740, “Phenolic glycosides with antimalarial activity from Grevillea "Poorinda Queen"” (J Nat Prod, 2011)
